# Laboratory results as given in PubChem BioAssay.
# Activity calls are given as the source filed them.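 How the source made its calls, unless noted: active means viability at or under a set limit in both replicates, limit being median viability minus 3 SD (cut at about 48% in these data, passing the limit was not always enough); inconclusive means at or under the limit in just one replicate; inactive means at or above the limit in both replicates.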
# Tests used:
# [1] = reducers of endogenous Her2 protein level, primary screen, SKBR3 breast tumor cells, AlphaScreen, ATP viability (AID 461;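 active means Her2 level under about 52% in both replicate screens, with viability over 70% of control, limit read from the data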;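 on Her2 level: lower value means less Her2 protein in the cells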;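 on viability: percent of carrier control wells set as 100% viability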); details: 18-24 h, measured here: SKBR3 viability, ATP luminescence, at 10 µM
# [2] = biological target: Receptor tyrosine-protein kinase erbB-2 (Homo sapiens) (UniProt P04626); experiment: as above; details: 18-24 h, at 10 µM, stronger effect = lower value
# [3] = SK-BR-3 cell growth inhibitors, pilot screen, 24 h, human (AID 572;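 active means viability at or below 10% of carrier control in both of two separate runs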;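 further: compound exposure lasted between 18 and 24 h rather than exactly 24 h; 100% = carrier-treated control wells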); details: SK-BR-3 viability, CellTiter-Glo luminescence, at 10 µM, stronger effect = lower value
# [4] = HUVEC growth inhibition – cell-based, human, primary screen (AID 575;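 active means viability at or below 30% in both replicate assays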;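 further: 100% = median of untreated cell wells with 0.1% DMSO on each plate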); details: HUVEC proliferation, CellTiter-Glo luminescence, 72 h; at 10 µM; stronger effect = lower value
# In short: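 Assay system: primary human umbilical vein endothelial cells / Buffer or medium: endothelial basal medium with 2% FBS plus growth supplements / Compound dosing: one dose, 10 µM final, 0.1% DMSO / Timing: 72 h treatment at 37 °C / Signal: CTG luminescence / Benchmarks: 32 DMSO-only cell-control wells (high), 32 MePR drug-control wells (low) per plate / Plate: collagen-coated 384-well format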
# [5] = growth inhibitors of H69AR lung tumor, primary screen, human, duplicate replicates (AID 580); details: H69AR lung tumor cells viability, ATP luminescence, 72 h; at 10 µM; stronger effect = lower value;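 further: 100% = mean luminescence of untreated wells and 0% = no signal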
# [6] = reversal of MRP1-mediated doxorubicin resistance, pilot screen, H69AR cells, doxorubicin co-treatment (AID 601;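 active means viability loss from added drug above about 55%, and viability with drug at most 40%, in both replicates, limit read from the data, passing the limit was not always enough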); details: CellTiter-Glo, 72 h, at 10 µM; for differential viability (reversal): stronger effect = higher value
# [7] = 384-well plate pilot, post-Golgi transport modulator project, inhibition of yeast transport mutant growth (AID 636; in the data active means inhibition above about 31%); details: absorbance 615 nm, about 18 h, stronger effect = higher value
# [8] = growth suppression of yeast trafficking mutant, preliminary HTS, modulators of trafficking downstream of Golgi apparatus project, 1536-format plate, OD 615 nm (AID 637; in the data active means inhibition above about 30%); details: yeast transport mutant growth, absorbance 615 nm, 18 h; stronger effect = higher value
# [9] = H69AR cells + 2 uM doxorubicin, measured here: viability with 2 uM doxorubicin, stronger effect = lower value
# [10] = H69AR cells, compound alone cytotoxicity
# Receptor tyrosine-protein kinase erbB-2 (Homo sapiens), sequence (P04626 whole entry, looked up): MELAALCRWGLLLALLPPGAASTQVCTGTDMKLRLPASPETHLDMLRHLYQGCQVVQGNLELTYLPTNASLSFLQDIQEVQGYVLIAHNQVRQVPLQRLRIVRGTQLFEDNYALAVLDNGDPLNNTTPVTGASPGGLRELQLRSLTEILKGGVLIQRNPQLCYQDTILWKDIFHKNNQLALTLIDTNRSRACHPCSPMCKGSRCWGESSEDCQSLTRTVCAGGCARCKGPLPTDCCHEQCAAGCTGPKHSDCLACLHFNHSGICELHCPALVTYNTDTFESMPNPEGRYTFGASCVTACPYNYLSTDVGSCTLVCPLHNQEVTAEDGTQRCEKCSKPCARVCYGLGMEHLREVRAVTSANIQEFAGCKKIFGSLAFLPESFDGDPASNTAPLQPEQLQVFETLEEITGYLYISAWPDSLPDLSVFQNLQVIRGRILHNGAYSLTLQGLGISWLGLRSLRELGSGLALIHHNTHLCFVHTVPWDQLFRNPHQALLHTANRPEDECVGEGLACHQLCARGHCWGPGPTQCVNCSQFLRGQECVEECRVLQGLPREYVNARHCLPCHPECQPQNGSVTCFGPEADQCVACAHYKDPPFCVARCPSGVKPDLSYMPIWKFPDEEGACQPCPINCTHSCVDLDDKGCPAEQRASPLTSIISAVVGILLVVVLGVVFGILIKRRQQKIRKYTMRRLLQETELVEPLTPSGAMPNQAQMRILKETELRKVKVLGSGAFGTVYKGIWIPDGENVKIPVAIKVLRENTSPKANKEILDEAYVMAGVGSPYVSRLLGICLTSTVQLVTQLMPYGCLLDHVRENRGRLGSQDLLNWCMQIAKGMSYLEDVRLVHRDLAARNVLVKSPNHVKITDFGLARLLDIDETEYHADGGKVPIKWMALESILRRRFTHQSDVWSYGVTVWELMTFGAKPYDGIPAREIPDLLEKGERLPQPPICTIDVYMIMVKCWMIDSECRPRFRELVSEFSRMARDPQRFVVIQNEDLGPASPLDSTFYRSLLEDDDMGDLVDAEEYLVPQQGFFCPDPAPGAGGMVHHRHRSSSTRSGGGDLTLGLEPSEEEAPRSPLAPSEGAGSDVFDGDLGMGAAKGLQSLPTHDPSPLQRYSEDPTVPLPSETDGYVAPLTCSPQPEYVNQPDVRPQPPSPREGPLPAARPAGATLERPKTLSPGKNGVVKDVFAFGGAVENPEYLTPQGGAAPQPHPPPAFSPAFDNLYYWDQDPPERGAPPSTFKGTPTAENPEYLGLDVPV
Compound,viability [1],Her2 level [2],viability [3],viability [4],viability [5],differential viability (reversal) ([6]; H69AR cells + 2 uM doxorubicin),"viability [6, 9]","viability [6, 10]",inhibition [7],inhibition [8]
O=C(O)CN1C(=O)CNC1=O,98%,93.5% (inactive),98% (inactive),99.2% (inactive),97.6% (inactive),2.41% (inactive),95.2%,97.6%,-4.86% (inactive),7.21% (inactive)
COc1ccc(OCC(=O)N2CCN(C(=O)c3cccs3)CC2)cc1,117%,82.5% (inactive),117% (inactive),83.5% (inactive),87.4% (inactive),1.78% (inactive),85.6%,87.4%,-3.29% (inactive),-2.9% (inactive)
Cc1ccc(-n2c(=O)[nH]c3c(C(N)=O)nc(CC(C)C)nc32)cc1,105%,106% (inactive),105% (inactive),89% (inactive),72.6% (inactive),-18.6% (inactive),91.2%,72.6%,-2.76% (inactive),5.57% (inactive)
CCOCCCNC(=O)CCNS(=O)(=O)c1ccc(C)cc1,102%,108% (inactive),102% (inactive),89.9% (inactive),105% (inactive),8.21% (inactive),96.7%,105%,-3.03% (inactive),-5.5% (inactive)
Cc1ccc(OCC(=O)NCCN2CCCC2)cc1,97.5%,84.5% (inactive),97.5% (inactive),86% (inactive),95.9% (inactive),9.56% (inactive),86.4%,95.9%,-6.8% (inactive),2.3% (inactive)
COc1ccc(-n2c(Cc3cccn3C)nnc2SCC(=O)Nc2cccc(C)c2C)cc1,88.5%,97% (inactive),88.5% (inactive),91.4% (inactive),93.8% (inactive),-2.92% (inactive),96.7%,93.8%,-0.64% (inactive),-6.67% (inactive)
CS(=O)(=O)N1CCN(CC2CC3C=CC2C3)CC1 (stereo not given),110%,98% (inactive),110% (inactive),111% (inactive),101% (inactive),9.65% (inactive),91.1%,101%,-6.35% (inactive),3.17% (inactive)
CCc1nnc(NC(=O)C2CCCN2S(=O)(=O)c2ccc(C)cc2)s1 (stereo not given),91.5%,89.5% (inactive),91.5% (inactive),117% (inactive),117% (inactive),5.4% (inactive),112%,117%,-6.35% (inactive),6.07% (inactive)
CCOC(=O)N1CCN(C(=O)COc2ccc(Br)cc2Cl)CC1,96%,112% (inactive),96% (inactive),117% (inactive),93.7% (inactive),2.46% (inactive),91.2%,93.7%,-1.17% (inactive),-5.33% (inactive)
O=C(NC1CCCCCC1)C1c2ccccc2C(=O)N1Cc1cccnc1 (stereo not given),108%,99.5% (inactive),108% (inactive),74.3% (inactive),90.1% (inactive),-12.5% (inactive),103%,90.1%,0.13% (inactive),-7.3% (inactive)
CCOc1ccc(NC(=O)CSc2nnnn2CC(=O)O)cc1,104%,98% (inactive),104% (inactive),96% (inactive),95.7% (inactive),-4.13% (inactive),99.8%,95.7%,-3.16% (inactive),-5.65% (inactive)
CCOC(=O)C(NCc1ccccc1OC)(NC(C)=O)C(F)(F)F (stereo not given),116%,91% (inactive),116% (inactive),98.8% (inactive),91.8% (inactive),1.75% (inactive),90.1%,91.8%,-2.6% (inactive),-0.63% (inactive)
CCn1c(SCC(=O)Nc2ccc(C(C)=O)cc2)nc2ccccc21,90%,77% (inactive),90% (inactive),57% (inactive),83.1% (inactive),-3.56% (inactive),86.7%,83.1%,-1.45% (inactive),-3.45% (inactive)
Cc1ccc2c(c1C)NC(C)CC2C (stereo not given),100%,82% (inactive),100% (inactive),103% (inactive),97.2% (inactive),8.96% (inactive),88.2%,97.2%,-0.39% (inactive),-0.73% (inactive)
COc1ccc(-n2ncc3c(NCc4ccccn4)ncnc32)cc1,98.5%,97.5% (inactive),98.5% (inactive),102% (inactive),90.5% (inactive),3.51% (inactive),87%,90.5%,-1.97% (inactive),4.19% (inactive)
CS(=O)(=O)N(CC(=O)NCc1ccccn1)c1ccc2c(c1)OCCO2,104%,104% (inactive),104% (inactive),96.8% (inactive),97.8% (inactive),9.83% (inactive),87.9%,97.8%,-6.93% (inactive),4.35% (inactive)

Compound,viability [1],Her2 level [2],viability [3],viability [4],viability [5],differential viability (reversal) ([6]; H69AR cells + 2 uM doxorubicin),"viability [6, 9]","viability [6, 10]",inhibition [7],inhibition [8]
CCn1cc(C(=O)N=c2sc3ccccc3n2C)c(=O)c2ccc(C)nc21,92.5%,84.5% (inactive),92.5% (inactive),80.3% (inactive),95.7% (inactive),7.91% (inactive),87.8%,95.7%,1.41% (inactive),-2.83% (inactive)
CC(NS(=O)(=O)c1ccccc1)C(c1cccs1)N1CCN(C)CC1 (stereo not given),93.5%,79.5% (inactive),93.5% (inactive),81.1% (inactive),94.5% (inactive),15% (inactive),79.4%,94.5%,-5% (inactive),-6.83% (inactive)
CC(C)(C)c1ccccc1NC(=O)c1cccnc1,91.5%,93.5% (inactive),91.5% (inactive),88.7% (inactive),96.6% (inactive),7.78% (inactive),88.8%,96.6%,-4.67% (inactive),0.32% (inactive)
COC(=O)CC1SC(=O)NC1=O (stereo not given),110%,120% (inactive),110% (inactive),102% (inactive),105% (inactive),10.4% (inactive),94.6%,105%,1.05% (inactive),-7.21% (inactive)
CCOC(=O)c1c(C)[nH]c(C(=O)Cn2c(=O)oc3ccccc32)c1C,102%,93.5% (inactive),102% (inactive),108% (inactive),89.5% (inactive),2.91% (inactive),86.6%,89.5%,-3.97% (inactive),0.33% (inactive)
CSc1nc(=NC(C)=O)ss1,122%,88.5% (inactive),122% (inactive),84.7% (inactive),71.8% (inactive),-20% (inactive),91.8%,71.8%,-6.8% (inactive),-10% (inactive)
Clc1cccc(Nc2c3c(nc4ncnn24)CCC3)c1,94.5%,82.5% (inactive),94.5% (inactive),93% (inactive),83.8% (inactive),-5.48% (inactive),89.2%,83.8%,1.82% (inactive),9.84% (inactive)
Clc1ccc(-n2ncc3c(NCCCn4ccnc4)ncnc32)cc1,87%,76.5% (inactive),87% (inactive),91.2% (inactive),93.5% (inactive),11.3% (inactive),82.2%,93.5%,-5.6% (inactive),3.39% (inactive)
COc1cccc(NC(=O)CSc2nnc(-c3cc(-c4ccccn4)nc4ccccc34)o2)c1,94.5%,85% (inactive),94.5% (inactive),81% (inactive),76.4% (inactive),-3.28% (inactive),79.7%,76.4%,-1.22% (inactive),-4.6% (inactive)
Cc1cc(C(=O)N2CCN(C/C=C/c3ccccc3)CC2)no1,92.5%,97.5% (inactive),92.5% (inactive),93.8% (inactive),93.2% (inactive),0.745% (inactive),92.5%,93.2%,-4.05% (inactive),2.62% (inactive)
O=C(NCc1cccnc1)c1ccc2c(c1)OCO2,74%,102% (inactive),74% (inactive),105% (inactive),89.7% (inactive),-16.9% (inactive),107%,89.7%,-1.35% (inactive),-9.18% (inactive)
Cc1c(NS(=O)(=O)c2ccc3c(c2)c(=O)n(C)c(=O)n3C)c(=O)n(-c2ccccc2)n1C,99.5%,85.5% (inactive),99.5% (inactive),77.8% (inactive),95.7% (inactive),6.11% (inactive),89.6%,95.7%,-4.4% (inactive),7.7% (inactive)
Cc1ccc(N2CC(C(=O)N3CCN(C(=O)c4ccco4)CC3)CC2=O)cc1 (stereo not given),96.5%,91% (inactive),96.5% (inactive),104% (inactive),96.1% (inactive),-1.97% (inactive),98.1%,96.1%,0.39% (inactive),-1.29% (inactive)
CCC(OC(=O)c1cccs1)C(=O)NCc1ccco1 (stereo not given),103%,93% (inactive),103% (inactive),98.6% (inactive),91.4% (inactive),9.38% (inactive),82%,91.4%,-2.86% (inactive),1.97% (inactive)
Cc1ccc(Cn2nnc3c(=O)[nH]c(C4CCN(C(=O)c5cccs5)CC4)nc32)cc1,90.5%,84% (inactive),90.5% (inactive),73.4% (inactive),86% (inactive),2.21% (inactive),83.8%,86%,-3.73% (inactive),-1.94% (inactive)
CCOC(=O)CNS(=O)(=O)c1c(C)noc1C,110%,104% (inactive),110% (inactive),70.6% (inactive),107% (inactive),20.6% (inactive),86.2%,107%,-4.47% (inactive),2.73% (inactive)
